pIC50: −log10 of the molar value. Where a SMILES comes first, the peptide text is derived from it. Bridges are numbered along the chain shown (N, C = ends). Roman numbers before positions name the chains, in order. [ ]: non-standard residue; d: D form. The star is where a group is joined. αMan = OC[C@H]1O[C@H](*)[C@@H](O)[C@@H](O)[C@@H]1O; Mpa = O=C(O)CCS

A short description of experiment [1]: Displacement of yeast mannan from Concanavalin A by Enzyme-linked lectin assay. The method in brief: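 Enhanced-sensitivity ELLA. Yeast mannan (10 µg/mL in PBS with CaCl2 and MnCl2) is coated overnight on plates and blocked 1 h at 37 °C with PBS containing 10 mg/mL BSA. Two-fold serial dilutions of inhibitor are preincubated 1 h at 37 °C with biotinylated Con A (5 µg/mL), transferred to the plates and incubated 1 h at 37 °C. Preformed Neutravidin–biotin-HRP is added for 1 h, then ABTS/H2O2 at pH 4.0. A415 is read after 5 min. IC50 is taken at 50% inhibition, at least triplicate.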

Experiment [2] is described as follows: Ratio of methyl alpha-D-mannoside IC50 to compound IC50 for binding affinity to Concanavalin A per carbohydrate moiety. The procedure, abridged: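 Valency-normalised relative potency is IC50 of methyl α-D-mannoside divided by (inhibitor IC50 × n), where n is the number of mannose units. The reference IC50 is measured on the same plate by enhanced-sensitivity ELLA.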

A short description of experiment [3]: Ratio of methyl alpha-D-mannoside IC50 to compound IC50 for binding affinity to Concanavalin A. The method in brief: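 Relative potency is IC50 of methyl α-D-mannoside divided by inhibitor IC50. The reference is measured under the same conditions on the same plate by enhanced-sensitivity ELLA, and reference IC50 values are corrected to a common experimental value.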

As usually defined, the pIC50 is the IC50 on a negative log10 scale, so that one unit is a factor of ten. Low readings indicate a large IC50, high ones a small IC50. In the case of `N=C(N)NCCC[C@H](NC(=O)[C@H](CCCCNC(=O)[C@H](Cc1ccc(O)cc1)NC(=O)CCS[C@@H]1O[C@@H](CO)[C@H](O)[C@@H](O)[C@H]1O)NC(=O)[C@H](Cc1ccc(O)cc1)NC(=O)CCS[C@H]1O[C@H](CO)[C@@H](O)[C@H](O)[C@@H]1O)C(=O)NCCCC[C@H](NC(=O)[C@H](CCCNC(=N)N)NC(=O)[C@H](CCCCNC(=O)[C@H](Cc1ccc(O)cc1)NC(=O)CCS[C@H]1O[C@H](CO)[C@@H](O)[C@H](O)[C@@H]1O)NC(=O)[C@H](Cc1ccc(O)cc1)NC(=O)CCS[C@H]1O[C@H](CO)[C@@H](O)[C@H](O)[C@@H]1O)C(N)=O`, the pIC50 in experiment [1] was 4.04. Besides, the Ratio IC50 was determined as 3.6 in experiment [2] and 14.3 in experiment [3].

For `N=C(N)NCCC[C@H](NC(=O)[C@H](CCCCNC(=O)[C@H](CCCCNC(=O)[C@H](Cc1ccc(O)cc1)NC(=O)CCS[C@H]1O[C@H](CO)[C@@H](O)[C@H](O)[C@@H]1O)NC(=O)[C@H](Cc1ccc(O)cc1)NC(=O)CCS[C@@H]1O[C@@H](CO)[C@H](O)[C@@H](O)[C@H]1O)NC(=O)[C@H](CCCCNC(=O)[C@H](Cc1ccc(O)cc1)NC(=O)CCS[C@H]1O[C@H](CO)[C@@H](O)[C@H](O)[C@@H]1O)NC(=O)[C@H](Cc1ccc(O)cc1)NC(=O)CCS[C@@H]1O[C@@H](CO)[C@H](O)[C@@H](O)[C@H]1O)C(N)=O`, the pIC50 in experiment [1] was 4.21. Besides, the Ratio IC50 in experiment [2] came out at 5.3; in experiment [3], 21.3.

`NC(=O)[C@H](CSSC[C@H](NC(=O)[C@H](CCCCNC(=O)[C@H](Cc1ccc(O)cc1)NC(=O)CCS[C@H]1O[C@H](CO)[C@@H](O)[C@H](O)[C@@H]1O)NC(=O)[C@H](Cc1ccc(O)cc1)NC(=O)CCS[C@@H]1O[C@@H](CO)[C@H](O)[C@@H](O)[C@H]1O)C(N)=O)NC(=O)[C@H](CCCCNC(=O)[C@H](Cc1ccc(O)cc1)NC(=O)CCS[C@H]1O[C@H](CO)[C@@H](O)[C@H](O)[C@@H]1O)NC(=O)[C@H](Cc1ccc(O)cc1)NC(=O)CCS[C@@H]1O[C@@H](CO)[C@H](O)[C@@H](O)[C@H]1O` had a pIC50 in experiment [1] of 4.28. The Ratio IC50 came out at 6.4 in experiment [2] and 25.4 in experiment [3].

With `NC(=O)[C@H](CCC(=O)O)NC(=O)[C@H](CCCCNC(=O)[C@H](CCCCNC(=O)[C@H](Cc1ccc(O)cc1)NC(=O)CCS[C@H]1O[C@H](CO)[C@@H](O)[C@H](O)[C@@H]1O)NC(=O)[C@H](Cc1ccc(O)cc1)NC(=O)CCS[C@@H]1O[C@@H](CO)[C@H](O)[C@@H](O)[C@H]1O)NC(=O)[C@H](CCCCNC(=O)[C@H](Cc1ccc(O)cc1)NC(=O)CCS[C@H]1O[C@H](CO)[C@@H](O)[C@H](O)[C@@H]1O)NC(=O)[C@H](Cc1ccc(O)cc1)NC(=O)CCS[C@@H]1O[C@@H](CO)[C@H](O)[C@@H](O)[C@H]1O`, the pIC50 in experiment [1] was 4.03. Also, the values for the Ratio IC50 in experiment [2] and in experiment [3] were 3.6 and 14.2, respectively.

On to `NC(=O)[C@H](CSSC[C@H](NC(=O)[C@H](Cc1ccc(O)cc1)NC(=O)CCS[C@H]1O[C@H](CO)[C@@H](O)[C@H](O)[C@@H]1O)C(N)=O)NC(=O)[C@H](Cc1ccc(O)cc1)NC(=O)CCS[C@H]1O[C@H](CO)[C@@H](O)[C@H](O)[C@@H]1O` (I: [Mpa](αMan)-Tyr-Cys-NH2 / II: [Mpa](αMan)-Tyr-Cys-NH2; disulfide I:3-II:3), for which the pIC50 in experiment [1] is 3.98. Also, the Ratio IC50 in experiment [2] was 6.4; in experiment [3] it was 12.7.

Compound `NC(=O)[C@H](CO)NC(=O)[C@H](CCCCNC(=O)[C@H](CCCCNC(=O)[C@H](Cc1ccc(O)cc1)NC(=O)CCS[C@H]1O[C@H](CO)[C@@H](O)[C@H](O)[C@@H]1O)NC(=O)[C@H](Cc1ccc(O)cc1)NC(=O)CCS[C@@H]1O[C@@H](CO)[C@H](O)[C@@H](O)[C@H]1O)NC(=O)[C@H](CCCCNC(=O)[C@H](Cc1ccc(O)cc1)NC(=O)CCS[C@H]1O[C@H](CO)[C@@H](O)[C@H](O)[C@@H]1O)NC(=O)[C@H](Cc1ccc(O)cc1)NC(=O)CCS[C@@H]1O[C@@H](CO)[C@H](O)[C@@H](O)[C@H]1O` gave a negative-log IC50 (pIC50) in experiment [1] of 4.26. In addition, the Ratio IC50 in experiment [2] was determined as 6; in experiment [3], 24.

For the compound `NC(=O)[C@H](CCCCNC(=O)[C@H](CCC(=O)O)NC(=O)[C@H](CCCCNC(=O)[C@H](Cc1ccc(O)cc1)NC(=O)CCS[C@@H]1O[C@@H](CO)[C@H](O)[C@@H](O)[C@H]1O)NC(=O)[C@H](Cc1ccc(O)cc1)NC(=O)CCS[C@H]1O[C@H](CO)[C@@H](O)[C@H](O)[C@@H]1O)NC(=O)[C@H](CCC(=O)O)NC(=O)[C@H](CCCCNC(=O)[C@H](Cc1ccc(O)cc1)NC(=O)CCS[C@H]1O[C@H](CO)[C@@H](O)[C@H](O)[C@@H]1O)NC(=O)[C@H](Cc1ccc(O)cc1)NC(=O)CCS[C@H]1O[C@H](CO)[C@@H](O)[C@H](O)[C@@H]1O`, the negative logarithm of the IC50 (pIC50) in experiment [1] is 4.22. Also, the Ratio IC50 in experiment [2] came out at 5.5; in experiment [3] it was 22.

`OC[C@H]1OC(O)[C@@H](O)[C@@H](O)[C@@H]1O` (stereo partly drawn) [D-MANNOSE]: in experiment [1], the pIC50 was 1.98. Moreover, the Ratio IC50 in experiment [2] and in experiment [3] was 0.13 throughout.

For the compound `NC(=O)[C@H](CSSC[C@H](NC(=O)[C@H](CCCCNC(=O)[C@H](CCCCNC(=O)[C@H](Cc1ccc(O)cc1)NC(=O)CCS[C@H]1O[C@H](CO)[C@@H](O)[C@H](O)[C@@H]1O)NC(=O)[C@H](Cc1ccc(O)cc1)NC(=O)CCS[C@@H]1O[C@@H](CO)[C@H](O)[C@@H](O)[C@H]1O)NC(=O)[C@H](CCCCNC(=O)[C@H](Cc1ccc(O)cc1)NC(=O)CCS[C@H]1O[C@H](CO)[C@@H](O)[C@H](O)[C@@H]1O)NC(=O)[C@H](Cc1ccc(O)cc1)NC(=O)CCS[C@@H]1O[C@@H](CO)[C@H](O)[C@@H](O)[C@H]1O)C(N)=O)NC(=O)[C@H](CCCCNC(=O)[C@H](CCCCNC(=O)[C@H](Cc1ccc(O)cc1)NC(=O)CCS[C@H]1O[C@H](CO)[C@@H](O)[C@H](O)[C@@H]1O)NC(=O)[C@H](Cc1ccc(O)cc1)NC(=O)CCS[C@@H]1O[C@@H](CO)[C@H](O)[C@@H](O)[C@H]1O)NC(=O)[C@H](CCCCNC(=O)[C@H](Cc1ccc(O)cc1)NC(=O)CCS[C@H]1O[C@H](CO)[C@@H](O)[C@H](O)[C@@H]1O)NC(=O)[C@H](Cc1ccc(O)cc1)NC(=O)CCS[C@@H]1O[C@@H](CO)[C@H](O)[C@@H](O)[C@H]1O`, the pIC50 in experiment [1] was 5.70. Moreover, the figures for the Ratio IC50 in experiment [2] and in experiment [3] were 83 and 660, respectively.

In experiment [1], `NC(=O)[C@H](CCCCNC(=O)[C@H](CO)NC(=O)[C@H](CCCCNC(=O)[C@H](Cc1ccc(O)cc1)NC(=O)CCS[C@@H]1O[C@@H](CO)[C@H](O)[C@@H](O)[C@H]1O)NC(=O)[C@H](Cc1ccc(O)cc1)NC(=O)CCS[C@H]1O[C@H](CO)[C@@H](O)[C@H](O)[C@@H]1O)NC(=O)[C@H](CO)NC(=O)[C@H](CCCCNC(=O)[C@H](Cc1ccc(O)cc1)NC(=O)CCS[C@H]1O[C@H](CO)[C@@H](O)[C@H](O)[C@@H]1O)NC(=O)[C@H](Cc1ccc(O)cc1)NC(=O)CCS[C@H]1O[C@H](CO)[C@@H](O)[C@H](O)[C@@H]1O` had a pIC50 of 4.19. The Ratio IC50 was determined as 5.2 in experiment [2] and 20.6 in experiment [3].

The compound `CO[C@H]1O[C@H](CO)[C@@H](O)[C@H](O)[C@@H]1O` had a pIC50 in experiment [1] of 2.88. Besides, the Ratio IC50 in experiment [2] and in experiment [3] was 1 in each case.

For `NC(=O)[C@H](CCCCNC(=O)[C@H](CCCCNC(=O)[C@H](CCCCNC(=O)[C@H](Cc1ccc(O)cc1)NC(=O)CCS[C@H]1O[C@H](CO)[C@@H](O)[C@H](O)[C@@H]1O)NC(=O)[C@H](Cc1ccc(O)cc1)NC(=O)CCS[C@@H]1O[C@@H](CO)[C@H](O)[C@@H](O)[C@H]1O)NC(=O)[C@H](CCCCNC(=O)[C@H](Cc1ccc(O)cc1)NC(=O)CCS[C@@H]1O[C@@H](CO)[C@H](O)[C@@H](O)[C@H]1O)NC(=O)[C@H](Cc1ccc(O)cc1)NC(=O)CCS[C@@H]1O[C@@H](CO)[C@H](O)[C@@H](O)[C@H]1O)NC(=O)[C@H](CCCCNC(=O)[C@H](CCCCNC(=O)[C@H](Cc1ccc(O)cc1)NC(=O)CCS[C@@H]1O[C@@H](CO)[C@H](O)[C@@H](O)[C@H]1O)NC(=O)[C@H](Cc1ccc(O)cc1)NC(=O)CCS[C@H]1O[C@H](CO)[C@@H](O)[C@H](O)[C@@H]1O)NC(=O)[C@H](CCCCNC(=O)[C@H](Cc1ccc(O)cc1)NC(=O)CCS[C@H]1O[C@H](CO)[C@@H](O)[C@H](O)[C@@H]1O)NC(=O)[C@H](Cc1ccc(O)cc1)NC(=O)CCS[C@H]1O[C@H](CO)[C@@H](O)[C@H](O)[C@@H]1O`, in experiment [1], the negative-log IC50 (pIC50) was 5.54. Further, the Ratio IC50 amounted to 57 in experiment [2] and 455 in experiment [3].

`NC(=O)[C@H](CCCCNC(=O)[C@H](Cc1ccc(O)cc1)NC(=O)CCS[C@H]1O[C@H](CO)[C@@H](O)[C@H](O)[C@@H]1O)NC(=O)[C@H](Cc1ccc(O)cc1)NC(=O)CCS[C@@H]1O[C@@H](CO)[C@H](O)[C@@H](O)[C@H]1O`: in experiment [1], the negative-log IC50 (pIC50) was 3.82. The Ratio IC50 in experiment [2] is 4.4; in experiment [3], 8.8.

In turn, `NC(=O)[C@H](CCCCNC(=O)[C@H](CCCCNC(=O)[C@H](Cc1ccc(O)cc1)NC(=O)CCS[C@H]1O[C@H](CO)[C@@H](O)[C@H](O)[C@@H]1O)NC(=O)[C@H](Cc1ccc(O)cc1)NC(=O)CCS[C@@H]1O[C@@H](CO)[C@H](O)[C@@H](O)[C@H]1O)NC(=O)[C@H](CCCCNC(=O)[C@H](Cc1ccc(O)cc1)NC(=O)CCS[C@H]1O[C@H](CO)[C@@H](O)[C@H](O)[C@@H]1O)NC(=O)[C@H](Cc1ccc(O)cc1)NC(=O)CCS[C@@H]1O[C@@H](CO)[C@H](O)[C@@H](O)[C@H]1O` gave a pIC50 in experiment [1] of 4.28. Moreover, the Ratio IC50 in experiment [2] was determined as 6.4; in experiment [3] it was 25.4.

In experiment [1], `O=[N+]([O-])c1ccc(O[C@H]2O[C@H](CO)[C@@H](O)[C@H](O)[C@@H]2O)cc1` had a negative-log IC50 (pIC50) of 3.19. Besides, the Ratio IC50 in experiment [2] and in experiment [3] was 2.1 in each case.

Source of the values: ChEMBL document CHEMBL1773048, “Synthesis of glycopeptide dendrimers, dimerization and affinity for Concanavalin A” (Bioorg Med Chem, 2011).
